Activity calls are given as the source filed them. The calls are words filed in the database; no cut-off is given here.
Tests used:
[1] = molecular target: Acyl-CoA (8-3)-desaturase (Rattus norvegicus) (UniProt Q920R3); experiment: Inhibition of delta5 desaturase in Sprague-Dawley rat liver microsome at 10 uM; type: microsomes
Rattus norvegicus = experiment: In vivo inhibition of SCD1 in Lewis rat liver microsome at 15 mg/kg, ip administered qd for 2 days; type: functional; conditions: 48 h, route intraperitoneal
Summary of the method: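 Lewis rats fed high-carbohydrate diet for one week, fasted 4 h, then dosed orally (0.1–1 mg/kg in 0.2% Tween 20/1% CMC; n = 4), killed 4 h later; ip arm 15 mg/kg once daily for two days. Liver microsomes prepared, SCD1 activity measured by tritiated water release from [9,10-3H]stearoyl-CoA. Mean ± SD of at least four rats.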

[2] = Apparent permeability from basolateral to apical side in human Caco2 cells; type: ADME, cell-based; conditions: Caco-2
Summary of the method: (§1)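 Caco-2 monolayers; apparent permeability a-to-b and b-to-a reported in 10⁻⁶ cm/s.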

[3] = Metabolic stability in rat liver microsome after 30 mins by LC/MS/MS analysis; type: ADME; conditions: liver microsomes, read-out: Stability
Summary of the method: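 Compound incubated 30 min with rat liver microsomes; percent parent remaining by LC/MS/MS.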

[4] = Apparent permeability from apical to basolateral side in human Caco2 cells; type: ADME, cell-based; conditions: Caco-2; summary of the method: as §1
[5] = molecular target: Acyl-CoA 6-desaturase (Rattus norvegicus) (UniProt Q9Z122); experiment: Inhibition of delta6 desaturase in Sprague-Dawley rat liver microsome using cis,cis-9,12-octadecadienoic acid substrate at 10 uM
Acyl-CoA desaturase 1 = molecular target: T1, Acyl-CoA desaturase 1 (Mus musculus, UniProt P13516); experiment: Inhibition of SCD1 in ICR mouse liver microsome using [9,10 3H]- stearoyl-Coenzyme A substrate assessed as decreased production of tritiated water after 20 min by scintillation counting analysis
T1 sequence (P13516 whole entry): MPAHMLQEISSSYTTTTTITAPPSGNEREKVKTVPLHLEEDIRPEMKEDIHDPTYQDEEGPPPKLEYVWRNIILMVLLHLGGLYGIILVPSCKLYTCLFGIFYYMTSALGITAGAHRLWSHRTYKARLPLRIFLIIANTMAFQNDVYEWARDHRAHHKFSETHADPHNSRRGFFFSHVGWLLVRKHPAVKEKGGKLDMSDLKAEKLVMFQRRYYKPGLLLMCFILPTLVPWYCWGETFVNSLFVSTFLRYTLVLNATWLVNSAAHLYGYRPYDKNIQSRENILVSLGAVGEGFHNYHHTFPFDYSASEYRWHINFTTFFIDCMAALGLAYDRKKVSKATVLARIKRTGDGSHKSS

Stearoyl-CoA desaturase = molecular target: T2, Stearoyl-CoA desaturase (Homo sapiens, UniProt O00767); experiment: Inhibition of SCD1 in human HepG2 cells using [14C]-stearate substrate assessed as decreased production of [14C]-oleic acid after 24 hrs; type: cell-based
T2 sequence (O00767 whole entry): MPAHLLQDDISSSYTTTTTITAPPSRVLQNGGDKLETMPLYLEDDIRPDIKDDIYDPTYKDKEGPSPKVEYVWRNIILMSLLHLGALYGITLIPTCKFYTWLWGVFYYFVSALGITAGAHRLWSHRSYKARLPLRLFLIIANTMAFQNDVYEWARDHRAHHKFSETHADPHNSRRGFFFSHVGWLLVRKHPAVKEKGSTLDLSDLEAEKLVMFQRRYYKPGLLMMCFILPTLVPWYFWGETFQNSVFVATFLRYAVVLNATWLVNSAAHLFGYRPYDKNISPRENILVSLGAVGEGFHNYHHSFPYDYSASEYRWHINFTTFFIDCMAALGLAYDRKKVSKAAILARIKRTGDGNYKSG

Chain of Acyl-CoA (8-3)-desaturase (Rattus norvegicus) (Q920R3 whole entry, looked up): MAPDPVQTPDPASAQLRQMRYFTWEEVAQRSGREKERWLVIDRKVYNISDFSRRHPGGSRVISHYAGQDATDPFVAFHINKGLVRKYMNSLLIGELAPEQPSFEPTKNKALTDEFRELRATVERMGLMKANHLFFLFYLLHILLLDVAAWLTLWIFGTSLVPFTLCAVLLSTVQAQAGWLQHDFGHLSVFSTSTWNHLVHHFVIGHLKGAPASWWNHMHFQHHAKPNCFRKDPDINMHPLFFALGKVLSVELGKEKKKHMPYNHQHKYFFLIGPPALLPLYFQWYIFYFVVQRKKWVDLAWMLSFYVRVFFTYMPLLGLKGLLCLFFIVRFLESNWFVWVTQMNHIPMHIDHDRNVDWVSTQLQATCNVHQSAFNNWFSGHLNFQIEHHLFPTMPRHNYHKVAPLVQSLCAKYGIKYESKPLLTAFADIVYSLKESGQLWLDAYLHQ
Chain of Acyl-CoA 6-desaturase (Rattus norvegicus) (Q9Z122 whole entry, looked up): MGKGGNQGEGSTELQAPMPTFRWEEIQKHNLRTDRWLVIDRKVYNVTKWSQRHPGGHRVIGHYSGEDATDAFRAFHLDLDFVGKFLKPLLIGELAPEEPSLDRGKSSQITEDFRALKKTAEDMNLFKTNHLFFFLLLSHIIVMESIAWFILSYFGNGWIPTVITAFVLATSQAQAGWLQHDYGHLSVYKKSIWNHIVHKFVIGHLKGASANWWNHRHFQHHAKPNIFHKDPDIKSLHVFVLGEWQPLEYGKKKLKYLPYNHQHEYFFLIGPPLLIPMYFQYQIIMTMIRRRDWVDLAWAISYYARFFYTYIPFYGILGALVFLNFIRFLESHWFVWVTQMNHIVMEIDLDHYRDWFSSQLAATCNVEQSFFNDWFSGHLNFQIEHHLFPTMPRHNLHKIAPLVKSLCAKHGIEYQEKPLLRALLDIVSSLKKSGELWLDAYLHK

Compound | inhibition [1] | Papp B→A [2] [×10⁻⁶ cm/s] | remaining at 0.5 h [3] [%] | Papp A→B [4] [×10⁻⁶ cm/s] | inhibition [5] | IC50 (Acyl-CoA desaturase 1) [nM] | IC50 (Stearoyl-CoA desaturase) [nM] | inhibition in vivo at 15 mg/kg (Rattus norvegicus) [%]
CC(C)CCNC(=O)c1ccc(N2CCN(C(=O)c3ccccc3C(F)(F)F)CC2)cn1 |  |  |  |  |  | 220 |  | 
CC(C)(O)CCNC(=O)c1ccc(N2CCN(C(=O)c3ccccc3C(F)(F)F)CC2)nn1 |  |  |  |  |  | 10000 |  | 
O=C(NCCC1CC1)c1ccc(N2CCN(C(=O)C3CC3C(F)(F)F)CC2)nn1 (configuration not stated) |  |  |  |  |  | > 1000 |  | 
O=C(NCCC1CC1)c1ccc(N2CCN(C(=O)/C=C\C(F)(F)F)CC2)nn1 |  |  |  |  |  | > 10000 |  | 
O=C(NCc1ccccn1)c1ccc(N2CCN(C(=O)c3ccccc3C(F)(F)F)CC2)nn1 |  |  |  |  |  | 352 |  | 
O=C(NCCc1ccccc1)c1ccc(N2CCN(C(=O)c3ccccc3C(F)(F)F)CC2)nn1 | inactive | 15 | 56 | 16 | inactive |  |  | 
CC1CCCCC1C(=O)N1CCN(c2ccc(C(=O)NCCC3CC3)nn2)CC1 (configuration not stated) |  |  |  |  |  | 680 |  | 
O=C(NC[C@H](O)c1ccccc1)c1ccc(N2CCN(C(=O)c3ccccc3C(F)(F)F)CC2)nn1 | inactive | 28 | 92 | 22 | inactive |  |  | 
CN(C)c1ccc(Cl)c(C(=O)N2CCN(c3ccc(C(=O)NCCC4CC4)nn3)CC2)c1 |  |  |  |  |  | > 10000 |  | 
O=C(NCCC1CC1)c1ccc(N2CCN(C(=O)c3cc(F)ccc3F)CC2)nn1 |  |  |  |  |  | 3110 |  | 
O=C(NCCCCC1CC1)c1ccc(N2CCN(C(=O)c3ccccc3C(F)(F)F)CC2)nn1 | inactive | 17 | 42 | 13 | inactive |  |  | 
Cc1ccc(C)c(C(=O)N2CCN(c3ccc(C(=O)NCCC4CC4)nn3)CC2)c1 |  |  |  |  |  | 942 |  | 
O=C(NCc1ncco1)c1ccc(N2CCN(C(=O)c3ccccc3C(F)(F)F)CC2)nn1 |  |  |  |  |  | 500 |  | 
O=C(NCc1cocn1)c1ccc(N2CCN(C(=O)c3ccccc3C(F)(F)F)CC2)nn1 |  |  |  |  |  | 272 |  | 
O=C(NCCC1CC1)c1ccc(N2CCN(C(=O)c3ccoc3C(F)(F)F)CC2)nn1 | inactive |  |  |  | inactive |  | 290 | 
O=C(Nc1ccccn1)c1ccc(N2CCN(C(=O)c3ccccc3C(F)(F)F)CC2)nn1 |  |  |  |  |  | 1400 |  | 
O=C(NCCC1CC1)c1ccc(N2CCN(C(=O)c3cnc(Cl)nc3C(F)(F)F)CC2)nn1 | inactive |  |  |  | inactive | 321 | 5870 | 
O=C(NCc1ccn[nH]1)c1ccc(N2CCN(C(=O)c3ccccc3C(F)(F)F)CC2)nn1 |  |  |  |  |  | > 1000 |  | 
CCCCCCNC(=O)c1ncc(N2CCN(C(=O)c3ccccc3C(F)(F)F)CC2)cn1 |  |  |  |  |  | 1200 |  | 
CCOCCNC(=O)c1ccc(N2CCN(C(=O)c3ccccc3C(F)(F)F)CC2)nn1 |  |  |  |  |  | 1250 |  | 
O=C(NCCC1CC1)c1ccc(N2CCN(C(=O)c3ccccc3C(=O)O)CC2)nn1 |  |  |  |  |  | > 10000 |  | 
CN(C)c1ccccc1C(=O)N1CCN(c2ccc(C(=O)NCCC3CC3)nn2)CC1 |  |  |  |  |  | 920 |  | 
N#Cc1ccccc1C(=O)N1CCN(c2ccc(C(=O)NCCC3CC3)nn2)CC1 |  |  |  |  |  | > 1000 |  | 
COc1ccc(F)cc1C(=O)N1CCN(c2ccc(C(=O)NCCC3CC3)nn2)CC1 |  |  |  |  |  | 710 |  | 
COc1ccc(Br)c(C(=O)N2CCN(c3ccc(C(=O)NCCCc4ccccc4)cn3)CC2)c1 |  |  |  |  |  | 5100 |  | 
O=C(NC[C@@H](O)c1ccccc1)c1ccc(N2CCN(C(=O)c3ccccc3C(F)(F)F)CC2)nn1 | inactive | 29 | 82 | 23 | inactive |  |  | > 60
CC(C)CCNC(=O)c1cnc(N2CCN(C(=O)c3ccccc3C(F)(F)F)CC2)nc1 |  |  |  |  |  | > 10000 |  | 
CC(C)CCNC(=O)c1cnc(N2CCN(C(=O)c3ccccc3C(F)(F)F)CC2)cn1 |  |  |  |  |  | > 10000 |  | 
O=C(NCCC1CC1)c1ccc(N2CCN(C(=O)c3ccccc3F)CC2)nn1 |  |  |  |  |  | > 1000 |  | 

Continued, in another order:

inhibition [1] | Papp B→A [2] [×10⁻⁶ cm/s] | remaining at 0.5 h [3] [%] | Papp A→B [4] [×10⁻⁶ cm/s] | inhibition [5] | IC50 (Acyl-CoA desaturase 1) [nM] | IC50 (Stearoyl-CoA desaturase) [nM] | Compound | inhibition in vivo at 15 mg/kg (Rattus norvegicus) [%]
inactive | 23 | 37 | 25 | inactive | 15 |  | Cc1ccc(CNC(=O)c2ccc(N3CCN(C(=O)c4ccccc4C(F)(F)F)CC3)nn2)o1 | < 30
inactive | 18 | 14 | 20 | inactive | 21 |  | CCCCCCNC(=O)c1ccc(N2CCN(C(=O)c3ccccc3C(F)(F)F)CC2)nn1 | 
inactive | 29 | 79 | 29 | inactive | 32 |  | O=C(NCc1nccs1)c1ccc(N2CCN(C(=O)c3ccccc3C(F)(F)F)CC2)nn1 | 
 |  |  |  |  | 78 |  | CC(C)CCNC(=O)c1ccc(N2CCN(C(=O)c3ccccc3C(F)(F)F)CC2)nc1 | 
inactive | 29 | 66 | 28 | inactive | 62 | 192 | O=C(NCCC1CC1)c1ccc(N2CCN(C(=O)c3cc(F)ccc3Cl)CC2)nn1 | 
inactive | 26 | 72 | 20 | inactive | 58 |  | O=C(NCCC1CC1)c1ccc(N2CCN(C(=O)c3cccc(F)c3C(F)(F)F)CC2)nn1 | 
inactive | 34 | 97 | 34 | inactive | 6 |  | O=C(NCc1ccccc1)c1ccc(N2CCN(C(=O)c3ccccc3C(F)(F)F)CC2)nn1 | 
inactive |  |  |  | inactive | 113 | 119 | CC(C(=O)N1CCN(c2ccc(C(=O)NCCC3CC3)nn2)CC1)(C(F)(F)F)C(F)(F)F | 
inactive | 22 | 69 | 22 | inactive | 21 |  | O=C(NCCC1CC1)c1ccc(N2CCN(C(=O)c3ccc(F)cc3C(F)(F)F)CC2)nn1 | > 60
inactive | 10 | 9 | 13 | inactive | 83 |  | O=C(Nc1ccccc1)c1ccc(N2CCN(C(=O)c3ccccc3C(F)(F)F)CC2)nn1 | 
inactive | 22 | 49 | 22 | inactive | 25 |  | CCCCCNC(=O)c1ccc(N2CCN(C(=O)c3ccccc3C(F)(F)F)CC2)nn1 | 
inactive |  |  |  | inactive | 18 |  | CCCCCCCNC(=O)c1ccc(N2CCN(C(=O)c3ccccc3C(F)(F)F)CC2)nn1 | 
inactive |  |  |  | inactive | 69 |  | O=C(NCCCc1ccccc1)c1ccc(N2CCN(C(=O)c3ccccc3C(F)(F)F)CC2)nn1 | 
inactive |  |  |  | inactive | 150 |  | CC(CNC(=O)c1ccc(N2CCN(C(=O)c3ccccc3C(F)(F)F)CC2)nn1)c1ccccc1 (configuration not stated) | 
inactive | 30 | 63 | 32 | inactive | 34 |  | O=C(NCCCC1CC1)c1ccc(N2CCN(C(=O)c3ccccc3C(F)(F)F)CC2)nn1 | > 60
inactive |  |  |  | inactive | 33 |  | Cc1cnc(CNC(=O)c2ccc(N3CCN(C(=O)c4ccccc4C(F)(F)F)CC3)nn2)cn1 | 
inactive | 18 | 78 | 18 | inactive | 31 |  | O=C(NCc1ccc(C(F)(F)F)o1)c1ccc(N2CCN(C(=O)c3ccccc3C(F)(F)F)CC2)nn1 | 
inactive |  |  |  | inactive | 34 | 101 | O=C(NCCC1CC1)c1ccc(N2CCN(C(=O)c3cc(Cl)ccc3Cl)CC2)nn1 | 
